ChEMBL document CHEMBL2176911 (J Med Chem, 2012)
The source made the active and inactive calls. The rule behind the calls is not given here.

How the values were obtained:
[1] = biological target: Dual specificity tyrosine-phosphorylation-regulated kinase 1A (Rattus norvegicus, UniProt Q63470); experiment: Inhibition of rat DYRK1A isolated from brain using KKISGRLSPIMTEQ as substrate and [gamma33P]ATP after 30 mins by scintillation counting
[2] = biological target: Dual specificity protein kinase CLK3 (Mus musculus, UniProt O35492); experiment: Inhibition of mouse recombinant GST-tagged CLK3 expressed in Escherichia coli using GRSRSRSRSRSR as substrate and [gamma33P]ATP after 30 mins by scintillation counting
Method in brief: (§1)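 Panel of purified kinases (recombinant from several species plus native enzymes), each assayed radiometrically over a range of inhibitor concentrations; IC50 in μM calculated from the dose-response curves.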

[3] = Inhibition of pig […] isolated from brain using RRKHAAIGpSAYSITA as substrate and [gamma33P]ATP after 30 mins by scintillation couting; design: species or system Sus scrofa; method in brief: as §1
[4] = biological target: Dual specificity tyrosine-phosphorylation-regulated kinase 1A (Rattus norvegicus) (UniProt Q63470); experiment: Inhibition of DYRK1A in CD Sprague-Dawley rat brain assessed as inhibition of human APP-induced neurodegeneration after 3 hrs by fluorescence microscopic analysis
HT-22 [5] = experiment: Inhibition of GSK3 in mouse HT22 cells at 10 uM after 4 hrs; assay type: cell-based
HT-22 [6] = experiment: Inhibition of GSK3-mediated […] phosphorylation in mouse HT22 cells at 0.01 to 10 uM after 24 hrs by Western blot analysis in presence of MG132; assay type: cell-based
[7] = biological target: Dual specificity tyrosine-phosphorylation-regulated kinase 1A (Mus musculus) (UniProt Q61214); experiment: Inhibition of DYRK1A isolated from mouse HT22 cells; assay type: cell-free; details: HT-22
HT-22 [8] = experiment: Downregulation of GSK3 expression in mouse HT22 cells after 4 hrs by Western blot analysis; assay type: functional, cell-based
[9] = biological target: Casein kinase II subunit beta (Mus musculus) (UniProt P67871); experiment: Binding affinity to CK2 beta subunit in mouse brain homogenate by Western blot analysis; assay type: tissue-based
Method in brief: (§2)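 Bead pull-down from HT22 cell or mouse brain extracts, with ethanolamine beads lacking ligand as control. Specificity was tested by adding excess free inhibitor to the extracts before binding.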

[10] = biological target: Casein kinase II subunit alpha (Mus musculus) (UniProt Q60737); experiment: Binding affinity to CK2 alpha subunit in mouse brain homogenate by Western blot analysis; assay type: tissue-based; method in brief: as §2
[11] = biological target: Glycogen synthase kinase-3 alpha (Mus musculus) (UniProt Q2NL51); experiment: Binding affinity to GSK3alpha in mouse brain homogenate by Western blot analysis; assay type: tissue-based; method in brief: as §2
[12] = biological target: Protein VAC14 homolog (Mus musculus) (UniProt Q80WQ2); experiment: Binding affinity to VAC14 in mouse HT22 cell lysate by Western blot analysis; assay type: cell-free; details: HT-22; method in brief: as §2
[13] = biological target: Casein kinase II subunit beta (Mus musculus) (UniProt P67871); experiment: Binding affinity to CK2 beta subunit in mouse HT22 cell lysate by Western blot analysis; assay type: cell-free; details: HT-22; method in brief: as §2
HT-22 [14] = experiment: Binding affinity to GSK3beta2 in mouse HT22 cell lysate by Western blot analysis; assay type: cell-free; method in brief: as §2
Protein VAC14 homolog = Protein VAC14 homolog (Mus musculus, UniProt Q80WQ2); experiment: Binding affinity to VAC14 in mouse brain homogenate after 3 hrs by competition affinity chromatographic analysis; assay type: tissue-based
Method in brief: (§3)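 Mouse brain lysate applied to a KinAffinity matrix of mixed immobilized broad-spectrum kinase inhibitors at highest loading density, with increasing concentrations of free inhibitor added. […] Separate titrations of the immobilized ligands gave BC50 values.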

[15] = biological target: 1-phosphatidylinositol 3-phosphate 5-kinase (Mus musculus, UniProt Q9Z1T6); experiment: Binding affinity to phosphatidylinositol-3-phosphate 5-kinase type 3 in mouse brain homogenate after 3 hrs by competition affinity chromatographic analysis; assay type: tissue-based; method in brief: as §3
[16] = biological target: Glycogen synthase kinase-3 alpha (Mus musculus, UniProt Q2NL51); experiment: Binding affinity to GSK3A in mouse brain homogenate after 3 hrs by competition affinity chromatographic analysis; assay type: tissue-based; method in brief: as §3
[17] = biological target: Casein kinase II subunit alpha' (Mus musculus, UniProt O54833); experiment: Binding affinity to CSNK2A2 in mouse brain homogenate after 3 hrs by competition affinity chromatographic analysis; assay type: tissue-based; method in brief: as §3
[18] = biological target: Casein kinase II subunit beta (Mus musculus, UniProt P67871); experiment: Binding affinity to […] in mouse brain homogenate after 3 hrs by competition affinity chromatographic analysis; assay type: tissue-based; method in brief: as §3
[19] = biological target: Dual specificity protein kinase CLK3 (Homo sapiens, UniProt P49761); experiment: Binding affinity to CLK3
[20] = biological target: Dual specificity protein kinase CLK4 (Homo sapiens, UniProt Q9HAZ1); experiment: Binding affinity to CLK4
[21] = Inhibition of CK2 at 10 uM after 30 mins
[22] = biological target: Serine/threonine-protein kinase pim-3 (Homo sapiens) (UniProt Q86V86); experiment: Inhibition of human recombinant His6-tagged PIM3 expressed in Sf21 cells using RSRHSSYPAGT as substrate at 1 uM after 30 mins
[23] = biological target: Serine/threonine-protein kinase pim-3 (Homo sapiens) (UniProt Q86V86); experiment: Inhibition of human recombinant His6-tagged PIM3 expressed in Sf21 cells using RSRHSSYPAGT as substrate at 10 uM after 30 mins
[24] = biological target: Dual specificity tyrosine-phosphorylation-regulated kinase 3 (Homo sapiens) (UniProt O43781); experiment: Inhibition of human recombinant GST-tagged DYRK3 expressed in Escherichia coli using KKISGRLSPIMTEQ as substrate at 10 uM after 30 mins
[25] = biological target: T1, Dual specificity tyrosine-phosphorylation-regulated kinase 2 (Homo sapiens) (UniProt Q92630); experiment: Inhibition of human recombinant GST-tagged DYRK2 expressed in Escherichia coli using KKISGRLSPIMTEQ as substrate at 1 uM after 30 mins
T1 sequence (whole entry): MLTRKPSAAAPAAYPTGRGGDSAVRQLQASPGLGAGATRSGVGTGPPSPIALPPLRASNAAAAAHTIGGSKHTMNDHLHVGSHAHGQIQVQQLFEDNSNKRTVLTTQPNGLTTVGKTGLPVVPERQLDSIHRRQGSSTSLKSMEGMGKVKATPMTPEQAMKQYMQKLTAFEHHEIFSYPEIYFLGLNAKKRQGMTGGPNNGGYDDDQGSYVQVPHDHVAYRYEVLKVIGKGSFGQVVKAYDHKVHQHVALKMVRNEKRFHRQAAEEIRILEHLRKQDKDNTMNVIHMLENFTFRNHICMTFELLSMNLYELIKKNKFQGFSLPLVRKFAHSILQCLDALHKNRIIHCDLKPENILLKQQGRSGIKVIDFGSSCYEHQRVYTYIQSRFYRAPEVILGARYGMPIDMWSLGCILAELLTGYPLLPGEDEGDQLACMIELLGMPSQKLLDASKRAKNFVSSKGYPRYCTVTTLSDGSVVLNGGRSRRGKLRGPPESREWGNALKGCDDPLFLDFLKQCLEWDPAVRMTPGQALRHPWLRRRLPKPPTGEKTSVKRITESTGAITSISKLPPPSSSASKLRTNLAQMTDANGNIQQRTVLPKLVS

[26] = Inhibition of Plasmodium falciparum recombinant GSK3 expressed in Escherichia coli using YRRAAVPPSPSLSRHSSPHQ-phosphoS-EDEEE as substrate and [gamma33P]ATP after 30 mins by scintillation counting; method in brief: as §1
[27] = biological target: Glycogen synthase kinase-3 beta (Homo sapiens, UniProt P49841); experiment: Inhibition of human recombinant GSK3beta expressed in insect cells using YRRAAVPPSPSLSRHSSPHQ-phosphoS-EDEEE as substrate and [gamma33P]ATP after 30 mins by scintillation counting

## O=C1NC(Nc2ccccc2)=N/C1=C\c1ccc2c(c1)OCO2
[1]
  IC50: 10 nM
[2]
  IC50: > 10000 nM
[3]
  IC50: 30000 nM
[4]
  inhibition: Dose-dependent effect
HT-22 [5]
  inhibition: inactive
HT-22 [6]
  inhibition: inactive
[7]
  inhibition: Dose-dependent effect
HT-22 [8]
  Activity: inactive
[9]
  Activity: Active
[10]
  Activity: Active
[11]
  Activity: Active
[12]
  Activity: Active
[13]
  Activity: Active
HT-22 [14]
  Activity: Active
Protein VAC14 homolog
  Kd(free): 15265 nM
[15]
  Kd(free): 6010 nM
[16]
  Kd(free): 3274 nM
[17]
  Kd(free): 574 nM
[18]
  Kd(free): 382 nM
[19]
  Kd: 1100 nM
[20]
  Kd: 70 nM
[21]
  inhibition: Active
[22]
  inhibition: Active
[23]
  inhibition: Active
[24]
  inhibition: Active
[25]
  inhibition: Active
[26]
  IC50: > 10000 nM
[27]
  IC50: 380 nM
